Source: PubChem BioAssay
IDH1 R132H inh – inhibitors of human IDH1 R132H; IDH1 R132H reductase, diaphorase/resazurin fluorescence, 60 min; inhibition, % at 10 µM; actives 0.18% (n = 70,000); AID 624101; in the data active means inhibition above about 34%; inconclusive means no clear call, values can overlap the other calls; inactive means below about 11%
GASC1 inh – blocks human GASC-1 (KDM4C) demethylase activity; Q9H3R0; GST-KDM4C 2-372, H3K9me3 peptide, LANCE TR-FRET; inhibition, % at 12.5 µM; actives 0.15% (n = 96,000); AID 720574;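 active means mean replicate inhibition above about 25%, with at least 55% of replicates also reaching it, limit read from the data, passing the limit was not always enough; inconclusive means only one of those two conditions met; inactive means neither condition met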
Target sequence (Q9H3R0 2-372 limits assumed): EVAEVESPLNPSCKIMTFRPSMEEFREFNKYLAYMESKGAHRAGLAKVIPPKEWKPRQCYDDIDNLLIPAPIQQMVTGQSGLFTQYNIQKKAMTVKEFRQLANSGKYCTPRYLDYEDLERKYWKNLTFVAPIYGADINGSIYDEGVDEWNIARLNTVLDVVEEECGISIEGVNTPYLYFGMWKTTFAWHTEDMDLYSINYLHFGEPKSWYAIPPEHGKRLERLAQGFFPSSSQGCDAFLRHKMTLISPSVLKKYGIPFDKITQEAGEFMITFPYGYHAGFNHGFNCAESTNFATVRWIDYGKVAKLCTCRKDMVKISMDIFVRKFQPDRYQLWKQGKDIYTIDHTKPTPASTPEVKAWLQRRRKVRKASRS
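reagent = H3K9me3 peptide substrate, Fe(II), 2-oxoglutarate | system = GST-tagged GASC-1 (JMJD2C) catalytic fragment, aa 2-372 | amount = enzyme final amount 10 nM | read-out = Fall in 671/618 emission ratio as inhibition | medium = HEPES buffer, pH 7.5, plus ascorbate | schedule = 30 min reaction, 60 min detection, RT | measured by = LANCE TR-FRET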
Each line names hits and unclear results; the compound was inactive in the other large screens. Only a selection was taken, and hits are over-represented in it overall.

CO[C@@H]1CN(C)C(=O)c2cc(NC(=O)c3ccccc3)ccc2OC[C@H](C)N(C(C)=O)C[C@H]1C	none
COc1ccc(S(=O)(=O)Nc2ccc3c(c2)[C@H]2C[C@@H](CC(=O)NCC4CC4)O[C@H](CO)[C@H]2O3)cc1	IDH1 R132H inh 74, GASC1 inh 44
COc1ccc2c3c(n(C)c2c1)[C@H](CO)N(Cc1ccccc1OC)CC31CN(CC2CCOCC2)C1	none (no result: IDH1 R132H inh)
COc1ccc(S(=O)(=O)Nc2ccc3c(c2)[C@H]2C[C@@H](CC(=O)NCC4CC4)O[C@@H](CO)[C@H]2O3)cc1	none
COCCNC(=O)C[C@H]1C[C@@H]2c3cc(NC(=O)c4ccc5c(c4)OCO5)ccc3O[C@@H]2[C@@H](CO)O1	none
Cc1cc(O)cc(Oc2cc(C)cc(O)c2O)c1	IDH1 R132H inh 56 (no result: GASC1 inh)
CC(C)c1cn(CC[C@@H]2CC[C@H](NS(=O)(=O)c3ccc(Cl)cc3)[C@H](CO)O2)nn1	none
CN(C)c1ccc2c(c1)[C@@H]1C[C@@H](CC(=O)N3CCCCC3)O[C@H](CO)[C@@H]1O2	none (no result: IDH1 R132H inh)
COCc1cn(CC[C@@H]2CC[C@@H](NC(=O)Nc3ccc(OC)cc3)[C@H](CO)O2)nn1	none
CC(=O)Nc1ccc2c(c1)C(=O)N(C)[C@@H]1CC[C@H](CC(=O)NCc3ccccc3)O[C@@H]1CO2	none (no result: IDH1 R132H inh)
COc1ccc(S(=O)(=O)Nc2ccc3c(c2)C(=O)N([C@H](C)CO)C[C@@H](C)[C@@H](CN(C)CC2CC2)O3)cc1	none
COc1ccc(-c2cnc3c(c2)C(=O)N([C@@H](C)CO)C[C@H](C)[C@@H](CN(C)C(=O)Cc2ccncc2)O3)cc1	IDH1 R132H inh 41
C[C@@H]1CN([C@@H](C)CO)S(=O)(=O)c2ccc(C3=CCCCC3)cc2O[C@@H]1CN(C)Cc1cccnc1	IDH1 R132H inh 38
CN1C(=O)c2cc(NC(=O)C3CC3)ccc2OC[C@@H]2O[C@@H](CC(=O)O)CC[C@@H]21	none (no result: IDH1 R132H inh)
CO[C@@H]1CN(C)C(=O)c2ccc(NC(=O)NC(C)C)cc2OC[C@H](C)N(C(=O)CC2CC2)C[C@@H]1C	GASC1 inh 51
COCc1cn(CC[C@H]2CC[C@H](NC(=O)Nc3ccc(OC)cc3)[C@H](CO)O2)nn1	IDH1 R132H inh 89, GASC1 inh 89
COCCNC(=O)C[C@@H]1C[C@@H]2c3cc(N(C)C)ccc3O[C@@H]2[C@H](CO)O1	GASC1 inh inconclusive
C[C@H]1CN([C@@H](C)CO)C(=O)c2cccc(NS(=O)(=O)c3ccccc3)c2O[C@@H]1CN(C)S(=O)(=O)c1cccs1	none
COC(=O)C[C@@H]1C[C@@H]2c3cc(NC(=O)Nc4ccccc4F)ccc3O[C@@H]2[C@@H](CO)O1	IDH1 R132H inh 81, GASC1 inh 41
C[C@@H]1CN([C@@H](C)CO)C(=O)c2cc(NC(=O)C3CC3)ccc2O[C@@H]1CN(C)S(C)(=O)=O	none
C[C@H]1CN([C@@H](C)CO)C(=O)c2cc(Br)cnc2O[C@@H]1CN(C)C(=O)NC1CCCCC1	none (no result: IDH1 R132H inh)
CCCNC(=O)Nc1ccc2c(c1)OC[C@H](C)N(C(=O)C1CCOCC1)C[C@H](C)[C@H](OC)CN(C)C2=O	GASC1 inh 35
CN(C)c1ccc2c(c1)[C@@H]1C[C@@H](CC(=O)N3CCOCC3)O[C@@H](CO)[C@@H]1O2	GASC1 inh 44
CCN(CC(=O)Nc1cccc(OC)c1)S(=O)(=O)c1ccc(Cl)cc1	none (no result: GASC1 inh)
O=C(O)C[C@@H]1C[C@H]2c3cc(NC(=O)Nc4ccccc4F)ccc3O[C@H]2[C@H](CO)O1	none
CC(=O)N(C)C[C@@H]1Oc2ncc(-c3ccc(C#N)cc3)cc2C(=O)N([C@H](C)CO)C[C@H]1C	none
CCCNC(=O)Nc1ccc2c(c1)OC[C@@H](C)N(C(=O)C1CCOCC1)C[C@H](C)[C@@H](OC)CN(C)C2=O	none
CN1CCN(C(=O)C[C@H]2CC[C@@H]3[C@H](COC[C@@H](O)CN3Cc3ccc4c(c3)OCO4)O2)CC1	none (no result: IDH1 R132H inh)
O=C(NCC(F)(F)F)[C@@H]1[C@@H](CO)[C@@H]2Cn3c(ccc(-c4cccnc4)c3=O)[C@@H]2N1Cc1ccncc1	GASC1 inh 38 (no result: IDH1 R132H inh)
C[C@H](CO)N1C[C@H](C)[C@H](CN(C)C(=O)NC2CCCCC2)Oc2ncc(Br)cc2C1=O	IDH1 R132H inh 35
CC(=O)N(C)C[C@H]1Oc2ncc(-c3ccc(C#N)cc3)cc2C(=O)N([C@H](C)CO)C[C@@H]1C	GASC1 inh 32
CO[C@H]1CN(C)C(=O)c2ccc(NC(=O)NC(C)C)cc2OC[C@H](C)N(C(=O)CC2CC2)C[C@@H]1C	none (no result: IDH1 R132H inh)
CN1CCN(C(=O)C[C@@H]2CC[C@@H]3[C@H](COC[C@@H](O)CN3CC3CCCCC3)O2)CC1	none (no result: IDH1 R132H inh)
CCNC(=O)[C@@H]1[C@@H](CO)[C@@H]2Cn3c(ccc(-c4cccnc4)c3=O)[C@@H]2N1Cc1ccccc1	none (no result: IDH1 R132H inh)
COCCNC(=O)C[C@H]1C[C@@H]2c3cc(N(C)C)ccc3O[C@@H]2[C@H](CO)O1	none
Cc1cc(C(C)(C)C)c(O)c(C(C)(C)C)c1	none (no result: GASC1 inh)
C[C@@H]1CN([C@@H](C)CO)S(=O)(=O)c2ccc(C3=CCCCC3)cc2O[C@H]1CN(C)C(=O)Cc1ccncc1	IDH1 R132H inh 58
CN(C)c1ccc2c(c1)[C@@H]1C[C@@H](CC(=O)NCc3ccccc3)O[C@H](CO)[C@@H]1O2	none
C[C@@H]1CCCCO[C@@H](CN(C)C(=O)c2ccncc2)[C@H](C)CN([C@@H](C)CO)C(=O)c2cc(NS(C)(=O)=O)ccc2O1	none
Cc1ccccc1S(=O)(=O)N1C[C@H](O)COC[C@H]2O[C@@H](CC(=O)N3CCOCC3)CC[C@@H]21	none (no result: IDH1 R132H inh)
CO[C@H]1CN(C)C(=O)c2cc(NC(=O)c3ccccc3)ccc2OC[C@@H](C)N(C(C)=O)C[C@@H]1C	IDH1 R132H inh 87 (no result: GASC1 inh)
C[C@@H]1CN([C@@H](C)CO)C(=O)c2cc(NS(C)(=O)=O)ccc2O[C@@H](C)CCCCO[C@H]1CN(C)S(=O)(=O)c1ccc(F)cc1	none
COc1ccc(-c2cnc3c(c2)C(=O)N([C@H](C)CO)C[C@H](C)[C@@H](CN(C)C(=O)Cc2ccncc2)O3)cc1	none
C[C@@H]1CN([C@@H](C)CO)C(=O)c2c(c3ccccc3n2C)-c2ccccc2CO[C@@H]1CN(C)Cc1ccncc1	IDH1 R132H inh 47
COCCNC(=O)C[C@H]1C[C@H]2c3cc(NC(=O)c4ccc5c(c4)OCO5)ccc3O[C@H]2[C@@H](CO)O1	GASC1 inh 54
C[C@@H]1CN([C@@H](C)CO)C(=O)c2c(c3ccccc3n2C)-c2ccccc2CO[C@@H]1CN(C)Cc1ccc(O)cc1	none (no result: IDH1 R132H inh)
CN(C)c1ccc2c(c1)[C@H]1C[C@H](CC(=O)NCc3ccccc3)O[C@@H](CO)[C@H]1O2	GASC1 inh 36
C[C@@H]1CN([C@H](C)CO)S(=O)(=O)c2ccc(C3=CCCCC3)cc2O[C@@H]1CN(C)Cc1cccnc1	none (no result: IDH1 R132H inh)
CCCNC(=O)C[C@H]1C[C@@H]2c3cc(N(C)C)ccc3O[C@@H]2[C@@H](CO)O1	GASC1 inh 31
CN1C(=O)c2cc(NC(=O)C3CC3)ccc2OC[C@H]2O[C@@H](CC(=O)O)CC[C@@H]21	GASC1 inh 44 (no result: IDH1 R132H inh)
C[C@@H]1CN([C@@H](C)CO)S(=O)(=O)c2ccc(C3=CCCCC3)cc2O[C@@H]1CN(C)C(=O)Cc1ccncc1	none (no result: IDH1 R132H inh)
CCCNC(=O)C[C@H]1C[C@H]2c3cc(N(C)C)ccc3O[C@H]2[C@H](CO)O1	GASC1 inh 49 (no result: IDH1 R132H inh)
O=C(CC(C(=O)O)N1CCCCC1)Nc1cccc(Cl)c1 (stereo not drawn)	none (no result: GASC1 inh)
